Laboratory results taken from ChEMBL document CHEMBL1139340, “Synthesis, radiosynthesis, and biological evaluation of carbon-11 and fluorine-18 labeled reboxetine analogues: potential positron emission tomography radioligands for in vivo imaging of the norepinephrine transporter” (J Med Chem, 2009).

Legend:
Liver [1] = experiment: Biodistribution in Sprague-Dawley rat liver at 300 uCi, iv after 30 mins; type: ADME, organism-based; settings: in vivo, 0.5 h
Pancreas [2] = experiment: Biodistribution in Sprague-Dawley rat pancreas at 300 uCi, iv after 60 mins; type: ADME, organism-based; settings: in vivo, 1 h
Spleen [3] = experiment: Biodistribution in Sprague-Dawley rat spleen at 300 uCi, iv after 5 mins; type: ADME, organism-based; settings: in vivo
[4] = Ratio of drug uptake in thalamus to caudate of anesthetized rhesus monkey at 15 to 20 mCi after 85 mins postinjection by microPET; type: ADME, organism-based, Macaca mulatta; settings: in vivo
How it was run: (§1)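 Anesthetized adult male rhesus monkeys scanned on a microPET P4 after 15–20 mCi of the 11C radioligand; emission collected continuously for 125 min, binned, time-activity curves from manually drawn anatomical ROIs; regional uptake divided by caudate uptake (caudate as NET-poor reference) at 85 min postinjection, at baseline.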

Bone [5] = experiment: Biodistribution in Sprague-Dawley rat bone at 300 uCi, iv after 15 mins; type: ADME, organism-based, Bone element; settings: in vivo, 0.25 h
Blood [6] = experiment: Biodistribution in Sprague-Dawley rat blood at 300 uCi, iv after 5 mins; type: ADME, organism-based; settings: in vivo
Spleen [7] = experiment: Biodistribution in Sprague-Dawley rat spleen at 300 uCi, iv after 15 mins; type: ADME, organism-based; settings: in vivo, 0.25 h
Muscle tissue [8] = experiment: Biodistribution in Sprague-Dawley rat muscle at 300 uCi, iv after 60 mins; type: ADME, organism-based; settings: in vivo, 1 h
Muscle tissue [9] = experiment: Biodistribution in Sprague-Dawley rat muscle at 300 uCi, iv after 30 mins; type: ADME, organism-based; settings: in vivo, 0.5 h
Blood [10] = experiment: Biodistribution in Sprague-Dawley rat blood at 300 uCi, iv after 60 mins; type: ADME, organism-based; settings: in vivo, 1 h
[11] = Biodistribution in Sprague-Dawley rat testis at 300 uCi, iv after 5 mins; type: ADME, organism-based; settings: in vivo
[12] = Ratio of drug uptake in thalamus to caudate of awaken rhesus monkey at 15 to 20 mCi after by PET method; type: ADME, Macaca mulatta; settings: in vivo
How it was run: (§2)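 Awake rhesus monkeys imaged on a high-resolution research tomograph (HRRT) for 120 min after radioligand injection; images coregistered with composite MRI to define regions; time-activity curves generated and highest ratio of regional uptake to caudate uptake taken.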

[13] = Ratio of drug uptake in thalamus to caudate of anesthetized rhesus monkey at 15 to 20 mCi pretreated with 0.125 mg/kg desipramine by microPET; type: ADME, organism-based, Macaca mulatta; design: dose 0.125 mg/kg; settings: in vivo
How it was run: (§3)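 Anesthetized adult male rhesus monkeys imaged on a microPET P4 system after injection of 15–20 mCi of the 11C-labeled radioligand. Desipramine was given 40 min before radiotracer injection. Emission data were collected continuously for 125 min and binned. ROIs were drawn manually on anatomical landmarks in the reconstructed images. The ratio of region-of-interest to caudate uptake was taken from time-activity curves at 85 min postinjection.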

Liver [14] = experiment: Biodistribution in Sprague-Dawley rat liver at 300 uCi, iv after 60 mins; type: ADME, organism-based; settings: in vivo, 1 h
Blood [15] = experiment: Biodistribution in Sprague-Dawley rat blood at 300 uCi, iv after 15 mins; type: ADME, organism-based; settings: in vivo, 0.25 h
Bone [16] = experiment: Biodistribution in Sprague-Dawley rat bone at 300 uCi, iv after 5 mins; type: ADME, organism-based, Bone element; settings: in vivo
[17] = Ratio of drug uptake in midbrain to caudate of awaken rhesus monkey at 15 to 20 mCi after by PET method; type: ADME, Macaca mulatta; settings: in vivo; how it was run: as §2
Kidney [18] = experiment: Biodistribution in Sprague-Dawley rat kidney at 300 uCi, iv after 30 mins; type: ADME, organism-based; settings: in vivo, 0.5 h
Blood [19] = experiment: Biodistribution in Sprague-Dawley rat blood at 300 uCi, iv after 30 mins; type: ADME, organism-based; settings: in vivo, 0.5 h
[20] = Ratio of drug uptake in midbrain to caudate of anesthetized rhesus monkey at 15 to 20 mCi pretreated with 0.125 mg/kg desipramine by microPET; type: ADME, organism-based, Macaca mulatta; design: dose 0.125 mg/kg; settings: in vivo; how it was run: as §3
[21] = Ratio of drug uptake in midbrain to caudate of anesthetized rhesus monkey at 15 to 20 mCi after 85 mins postinjection by microPET; type: ADME, organism-based, Macaca mulatta; settings: in vivo
How it was run: (§4)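 Anesthetized adult male rhesus monkeys given 15–20 mCi of the ¹¹C tracer, alone or after desipramine (0.125 or 0.25 mg/kg) 40 min beforehand. MicroPET emission collected continuously for 125 min and binned. ROIs drawn manually on anatomical landmarks to give time-activity curves. Region-to-caudate uptake ratio taken at 85 min postinjection.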

Kidney [22] = experiment: Biodistribution in Sprague-Dawley rat kidney at 300 uCi, iv after 60 mins; type: ADME, organism-based; settings: in vivo, 1 h
[23] = Ratio of drug uptake in cerebellum to caudate of awaken rhesus monkey at 15 to 20 mCi after by PET method; type: ADME, tissue-based, Macaca mulatta; settings: in vivo
How it was run: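 Awake rhesus monkeys imaged on a high-resolution research tomograph for 120 min after injection of the ¹¹C tracer. Images coregistered with composite MRI to define regions of interest. Highest cerebellum-to-caudate uptake ratio read from the time-activity curves.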

[24] = Ratio of drug uptake in cerebellum to caudate of anesthetized rhesus monkey at 15 to 20 mCi pretreated with 0.125 mg/kg desipramine by microPET; type: ADME, organism-based, Macaca mulatta; design: dose 0.125 mg/kg; settings: in vivo; how it was run: as §3
Heart [25] = experiment: Biodistribution in Sprague-Dawley rat heart at 300 uCi, iv after 5 mins; type: ADME, organism-based; settings: in vivo
Pancreas [26] = experiment: Biodistribution in Sprague-Dawley rat pancreas at 300 uCi, iv after 30 mins; type: ADME, organism-based; settings: in vivo, 0.5 h
Brain [27] = experiment: Biodistribution in Sprague-Dawley rat brain at 300 uCi, iv after 5 mins; type: ADME, organism-based; settings: in vivo
Spleen [28] = experiment: Biodistribution in Sprague-Dawley rat spleen at 300 uCi, iv after 30 mins; type: ADME, organism-based; settings: in vivo, 0.5 h
Heart [29] = experiment: Biodistribution in Sprague-Dawley rat heart at 300 uCi, iv after 15 mins; type: ADME, organism-based; settings: in vivo, 0.25 h
Heart [30] = experiment: Biodistribution in Sprague-Dawley rat heart at 300 uCi, iv after 30 mins; type: ADME, organism-based; settings: in vivo, 0.5 h
Brain [31] = experiment: Biodistribution in Sprague-Dawley rat brain at 300 uCi, iv after 30 mins; type: ADME, organism-based; settings: in vivo, 0.5 h
Muscle tissue [32] = experiment: Biodistribution in Sprague-Dawley rat muscle at 300 uCi, iv after 5 mins; type: ADME, organism-based; settings: in vivo
[33] = Biodistribution in Sprague-Dawley rat testis at 300 uCi, iv after 30 mins; type: ADME, organism-based; settings: in vivo, 0.5 h
Lung [34] = experiment: Biodistribution in Sprague-Dawley rat lung at 300 uCi, iv after 15 mins; type: ADME, organism-based; settings: in vivo, 0.25 h
Muscle tissue [35] = experiment: Biodistribution in Sprague-Dawley rat muscle at 300 uCi, iv after 15 mins; type: ADME, organism-based; settings: in vivo, 0.25 h
[36] = Biodistribution in Sprague-Dawley rat testis at 300 uCi, iv after 60 mins; type: ADME, organism-based; settings: in vivo, 1 h
Kidney [37] = experiment: Biodistribution in Sprague-Dawley rat kidney at 300 uCi, iv after 15 mins; type: ADME, organism-based; settings: in vivo, 0.25 h
Bone [38] = experiment: Biodistribution in Sprague-Dawley rat bone at 300 uCi, iv after 30 mins; type: ADME, organism-based, Bone element; settings: in vivo, 0.5 h
Heart [39] = experiment: Biodistribution in Sprague-Dawley rat heart at 300 uCi, iv after 60 mins; type: ADME, organism-based; settings: in vivo, 1 h
Lung [40] = experiment: Biodistribution in Sprague-Dawley rat lung at 300 uCi, iv after 60 mins; type: ADME, organism-based; settings: in vivo, 1 h
Liver [41] = experiment: Biodistribution in Sprague-Dawley rat liver at 300 uCi, iv after 15 mins; type: ADME, organism-based; settings: in vivo, 0.25 h
Pancreas [42] = experiment: Biodistribution in Sprague-Dawley rat pancreas at 300 uCi, iv after 15 mins; type: ADME, organism-based; settings: in vivo, 0.25 h
[43] = Ratio of drug uptake in cerebellum to caudate of anesthetized rhesus monkey at 15 to 20 mCi after 85 mins postinjection by microPET; type: ADME, organism-based, Macaca mulatta; settings: in vivo; how it was run: as §4
Brain [44] = experiment: Biodistribution in Sprague-Dawley rat brain at 300 uCi, iv after 15 mins; type: ADME, organism-based; settings: in vivo, 0.25 h
[45] = Ratio of drug uptake in pons to caudate of anesthetized rhesus monkey at 15 to 20 mCi pretreated with 0.125 mg/kg desipramine by microPET; type: ADME, organism-based, Macaca mulatta; design: dose 0.125 mg/kg; settings: in vivo; how it was run: as §3
Kidney [46] = experiment: Biodistribution in Sprague-Dawley rat kidney at 300 uCi, iv after 5 mins; type: ADME, organism-based; settings: in vivo
Lung [47] = experiment: Biodistribution in Sprague-Dawley rat lung at 300 uCi, iv after 5 mins; type: ADME, organism-based; settings: in vivo
Bone [48] = experiment: Biodistribution in Sprague-Dawley rat bone at 300 uCi, iv after 60 mins; type: ADME, organism-based, Bone element; settings: in vivo, 1 h
Pancreas [49] = experiment: Biodistribution in Sprague-Dawley rat pancreas at 300 uCi, iv after 5 mins; type: ADME, organism-based; settings: in vivo
Spleen [50] = experiment: Biodistribution in Sprague-Dawley rat spleen at 300 uCi, iv after 60 mins; type: ADME, organism-based; settings: in vivo, 1 h
[51] = Ratio of drug uptake in pons to caudate of anesthetized rhesus monkey at 15 to 20 mCi after 85 mins postinjection by microPET; type: ADME, organism-based, Macaca mulatta; settings: in vivo; how it was run: as §1
[52] = Ratio of drug uptake in pons to caudate of awaken rhesus monkey at 15 to 20 mCi after by PET method; type: ADME, Macaca mulatta; settings: in vivo; how it was run: as §2
Liver [53] = experiment: Biodistribution in Sprague-Dawley rat liver at 300 uCi, iv after 5 mins; type: ADME, organism-based; settings: in vivo
Lung [54] = experiment: Biodistribution in Sprague-Dawley rat lung at 300 uCi, iv after 30 mins; type: ADME, organism-based; settings: in vivo, 0.5 h
Brain [55] = experiment: Biodistribution in Sprague-Dawley rat brain at 300 uCi, iv after 60 mins; type: ADME, organism-based; settings: in vivo, 1 h
[56] = Biodistribution in Sprague-Dawley rat testis at 300 uCi, iv after 15 mins; type: ADME, organism-based; settings: in vivo, 0.25 h

Drug uptake (Liver [1]): 0.46 % ID/g | Drug uptake (Pancreas [2]): 0.63 % ID/g | Drug uptake (Spleen [3]): 3.5 % ID/g | Ratio [4]: 1.3 | Drug uptake (Bone [5]): 0.37 % ID/g | Drug uptake (Blood [6]): 0.13 % ID/g | Drug uptake (Spleen [7]): 1.79 % ID/g | Drug uptake (Muscle tissue [8]): 0.22 % ID/g | Drug uptake (Muscle tissue [9]): 0.22 % ID/g | Drug uptake (Blood [10]): 0.04 % ID/g | Drug uptake [11]: 0.18 % ID/g | Ratio [12]: 1.25 | Ratio [13]: 1.1 | Drug uptake (Liver [14]): 0.29 % ID/g | Drug uptake (Blood [15]): 0.05 % ID/g | Drug uptake (Bone [16]): 0.48 % ID/g | Ratio [17]: 1.2 | Drug uptake (Kidney [18]): 0.56 % ID/g | Drug uptake (Blood [19]): 0.05 % ID/g | Ratio [20]: 1.2 | Ratio [21]: 1.43 | Drug uptake (Kidney [22]): 0.31 % ID/g | Ratio [23]: 0.93 | Ratio [24]: 1.04 | Drug uptake (Heart [25]): 3.43 % ID/g | Drug uptake (Pancreas [26]): 0.77 % ID/g | Drug uptake (Brain [27]): 0.9 % ID/g | Drug uptake (Spleen [28]): 1.13 % ID/g | Drug uptake (Heart [29]): 1.49 % ID/g | Drug uptake (Heart [30]): 1.07 % ID/g | Drug uptake (Brain [31]): 0.55 % ID/g | Drug uptake (Muscle tissue [32]): 0.25 % ID/g | Drug uptake [33]: 0.19 % ID/g | Drug uptake (Lung [34]): 6.92 % ID/g | Drug uptake (Muscle tissue [35]): 0.22 % ID/g | Drug uptake [36]: 0.15 % ID/g | Drug uptake (Kidney [37]): 0.85 % ID/g | Drug uptake (Bone [38]): 0.2 % ID/g | Drug uptake (Heart [39]): 0.62 % ID/g | Drug uptake (Lung [40]): 1.98 % ID/g | Drug uptake (Liver [41]): 0.77 % ID/g | Drug uptake (Pancreas [42]): 0.83 | Ratio [43]: 1.25 | Drug uptake (Brain [44]): 0.72 % ID/g | Ratio [45]: 1.13 | Drug uptake (Kidney [46]): 2.66 % ID/g | Drug uptake (Lung [47]): 15.3 % ID/g | Drug uptake (Bone [48]): 0.17 % ID/g | Drug uptake (Pancreas [49]): 1.59 % ID/g | Drug uptake (Spleen [50]): 0.49 % ID/g | Ratio [51]: 1.44 | Ratio [52]: 1.13 | Drug uptake (Liver [53]): 0.28 % ID/g | Drug uptake (Lung [54]): 3.63 % ID/g | Drug uptake (Brain [55]): 0.25 % ID/g | Drug uptake [56]: 0.18 % ID/g
Compound: [11CH3]c1ccccc1O[C@@H](c1ccccc1)[C@@H]1CNCCO1
